The term EC50 denotes the concentration at which the effect is half-maximal.

Data on 18 compounds can be found in ChEMBL document CHEMBL1143101, “Understanding the cardioprotective effects of flavonols: discovery of relaxant flavonols without antioxidant activity” (J Med Chem, 2008).

Experiment [1] relates to Aorta. The experiment can be described thus: Vascular activity in KPSS precontracted Sprague-Dawley rat thoracic aorta assessed as endothelium dependent relaxation. Type of experiment: functional, tissue-based. Also on record: Activity: concentration or dose not given beside the values. The conditions noted are these: for EC50: Rattus norvegicus, Sprague-Dawley, Thoracic aorta.

The test system of experiment [2] is Aorta. The experiment in a line: Antioxidant activity in Sprague-Dawley rat thoracic aorta assessed as superoxide levels at 10 uM by lucigenin-enhanced chemiluminescence assay relative to control. Type of experiment: functional. An outline of the steps: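 Male Sprague-Dawley aortic rings incubated 45 min at 37 °C, pH 7.4, in Krebs-HEPES with DETCA 3 mM (inactivates SOD), NADPH 100 µM and flavonol 10 µM (DMSO 1%). Rings then moved to wells containing lucigenin 50 µM and NADPH 100 µM, and photon emission counted. Counts normalized to dry tissue weight (dried 48 h, 65 °C), expressed as % of vehicle; n = rats.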

Experiment [3] has as its system Aorta. The experiment can be described thus: DPPH scavenging activity in Sprague-Dawley rat thoracic aorta at 100 uM relative to control. Type of experiment: functional. The gist of the method:
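Cell-free DPPH radical scavenging. Flavonol in DMSO mixed 1:1 with 0.1 mM DPPH in methanol, 10 min at room temperature in the dark, absorbance read at 560 nm. Level = (A flavonol/A DPPH) × 100, as % of vehicle.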
(The DPPH test is a chemical assay of radical scavenging.)

In experiment [4] the test system is Aorta. The experiment in a line: Vasorelaxant activity against U46619-induced contraction in endothelium-intact Sprague-Dawley rat thoracic aorta. The experiment is classed as functional, tissue-based. The arrangement: Activity: scale not given: the % may be the effect or the level left. The conditions noted are these: for EC50: Rattus norvegicus, Sprague-Dawley, Thoracic aorta.

The subject of experiment [5] is Aorta. The experiment can be described thus: Vasorelaxant activity against U46619-induced contraction in endothelium-denuded Sprague-Dawley rat thoracic aorta. The experiment is classed as functional, tissue-based. Also on record: Activity: scale not given: the % may be the effect or the level left. The conditions noted are these: for EC50: Rattus norvegicus, Sprague-Dawley, Thoracic aorta.

For experiment [6], the system named is Aorta. The experiment can be described thus: Vasorelaxant activity against KCl-induced contraction in endothelium-intact Sprague-Dawley rat thoracic aorta. The experiment is classed as functional, tissue-based. Also on record: Activity: scale not given: the % may be the effect or the level left. Conditions: for EC50: Rattus norvegicus, Sprague-Dawley, Thoracic aorta.

The subject of experiment [7] is Aorta. The experiment can be described thus: Vasorelaxant activity against KCl-induced contraction in endothelium-denuded Sprague-Dawley rat thoracic aorta. The arrangement: Activity: scale not given: the % may be the effect or the level left. The conditions noted are these: for EC50: Rattus norvegicus, Sprague-Dawley, Thoracic aorta. The experiment is classed as functional, tissue-based.

The subject of experiment [8] is Aorta. The experiment can be described thus: Effect on acetylcholine-induced vasorelaxation in pyrogallol exposed Sprague-Dawley rat thoracic aorta. Also on record: Activity: scale not given: the % may be the effect or the level left. The experiment is classed as functional, tissue-based. The conditions noted are these: for EC50: Rattus norvegicus, Sprague-Dawley, Thoracic aorta. An outline of the steps: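 Endothelium-intact male Sprague-Dawley aortic rings in organ baths with nifedipine 30 nM. Pretreated 20 min with pyrogallol 30 µM, alone or with flavonol 30 µM (15% DMSO/85% methanol), or vehicle. Rings precontracted with U46619 1–10 nM to about 50% of the 123 mM KCl response, then cumulative acetylcholine curves run. Relaxation given as % of precontraction; mean ± SEM, n = rats.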

The test system of experiment [9] is Aorta. The experiment can be described thus: Effect on acetylcholine-induced vasorelaxation in xanthine/xanthine oxidase exposed Sprague-Dawley rat thoracic aorta. The experiment is classed as functional, tissue-based. Conditions: for EC50: Rattus norvegicus, Sprague-Dawley, Thoracic aorta. The arrangement: Activity: scale not given: the % may be the effect or the level left. An outline of the steps: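 Aortic rings incubated with xanthine oxidase 0.016 U/mL for 30 min, then flavonol 30 µM for 20 min, then xanthine 100 µM for 10 min. Rings then precontracted with U46619 and cumulative acetylcholine concentration-response curves recorded. Relaxation given as % of U46619 precontraction; mean ± SEM, n = rats.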

Structures are written as SMILES.

With `O=c1c(O)c(-c2ccc(O)c(O)c2)oc2ccccc12`, the Activity came out at 102% in the experiment on Aorta [1]; 27% with Aorta [2]; 36% in the experiment with Aorta [3]; 101% with Aorta [4]; 100% in the experiment with Aorta [5]; 100% with Aorta [6]. Moreover, the Activity came to 100% with Aorta [7], 81% in the experiment with Aorta [8] and 84% in the experiment with Aorta [9]. Also, the EC50 with Aorta [1] was 5.01 µM; with Aorta [4] it was 1.35 µM; in the experiment on Aorta [5], 3.02 µM; in the experiment on Aorta [6] it was 5.5 µM; in the experiment with Aorta [7], 6.31 µM; with Aorta [8] it was 0.0646 µM. A half-maximal response in the experiment on Aorta [9] (EC50) required 0.055 µM.
Consider `CC(C)(C)c1cc(-c2oc3ccccc3c(=O)c2O)ccc1O`, for which the Activity turned out to be 38% in the experiment on Aorta [1], 108% in the experiment with Aorta [2] and 26% in the experiment with Aorta [3]. Besides, the EC50 in the experiment on Aorta [1] is 4.68 µM.
Take `O=c1c(O)c(-c2cccc(O)c2)oc2ccccc12`: the results for the Activity in the experiment with Aorta [1], in the experiment with Aorta [2] and in the experiment with Aorta [3] were 98%, 78% and 87%, respectively. The EC50 in the experiment on Aorta [1] is 3.24 µM.
The corresponding values for `Cc1cccc(-c2oc3ccccc3c(=O)c2O)c1` are 37%, 85%, 80% and 74.1 µM.
`O=c1c(O)c(-c2ccc(Cl)cc2)oc2ccccc12`: the results for the Activity in the experiment with Aorta [1], in the experiment with Aorta [2] and with Aorta [3] were 37%, 100% and 93%, respectively. In addition, in the experiment with Aorta [1], the EC50 was 8.13 µM.
Regarding `O=c1c(O)c(-c2ccc(O)cc2)oc2ccccc12`, the Activity with Aorta [1] was found to be 99%; with Aorta [2], 74%; in the experiment with Aorta [3], 32%; in the experiment with Aorta [4], 100%; with Aorta [5] it was 102%; in the experiment on Aorta [6] it was 95%. This compound returned an Activity in the experiment with Aorta [7] of 92%. The EC50 in the experiment with Aorta [1] was 4.68 µM; in the experiment with Aorta [4], 1.66 µM; with Aorta [5], 3.16 µM; with Aorta [6], 5.13 µM; in the experiment on Aorta [7], 5.5 µM.
Take `CC(C)(C)c1ccc(-c2oc3ccccc3c(=O)c2O)cc1`: the Activity with Aorta [1] stood at 10%; in the experiment on Aorta [2], 111%; with Aorta [3], 71%.
As for `COc1cccc(-c2oc3ccccc3c(=O)c2O)c1`, the Activity with Aorta [1] worked out at 79%; in the experiment with Aorta [2], 74%; with Aorta [3], 71%; in the experiment with Aorta [4], 101%; in the experiment on Aorta [5], 93%; with Aorta [6], 87%. The Activity with Aorta [7] worked out at 86%. Also, the EC50 with Aorta [1] was 7.08 µM; in the experiment with Aorta [4], 3.02 µM; in the experiment on Aorta [5] it was 3.72 µM; in the experiment on Aorta [6] it was 7.76 µM; with Aorta [7], 8.91 µM.
Turning to `O=c1c(O)c(-c2cccc(C(F)(F)F)c2)oc2ccccc12`, the Activity in the experiment with Aorta [1] came out at 23%; in the experiment on Aorta [2], 80%; in the experiment with Aorta [3] it was 89%. In addition, in the experiment with Aorta [1], the EC50 is 115 µM.
For `COc1ccc(-c2oc3ccccc3c(=O)c2O)cc1`, the Activity came to 16% in the experiment with Aorta [1], 89% with Aorta [2] and 51% with Aorta [3].
Take `O=c1c(O)c(-c2cccc(Cl)c2)oc2ccccc12`: the Activity was 53% in the experiment with Aorta [1], 75% in the experiment with Aorta [2] and 87% with Aorta [3]. The EC50 in the experiment with Aorta [1] is 6.76 µM.
As for `COc1cc(-c2oc3ccccc3c(=O)c2O)ccc1O`, the Activity in the experiment on Aorta [1] was determined as 98%; in the experiment with Aorta [2] it was 106%; in the experiment with Aorta [3] it was 24%; in the experiment on Aorta [4], 101%; in the experiment on Aorta [5], 100%; in the experiment on Aorta [6], 100%. Also, the Activity with Aorta [7] was 93%; in the experiment on Aorta [8] it was 42%; with Aorta [9], 62%. The EC50 in the experiment with Aorta [1] was 4.47 µM; in the experiment with Aorta [4], 0.871 µM; with Aorta [5], 1.66 µM; in the experiment on Aorta [6], 4.79 µM; in the experiment with Aorta [7], 5.62 µM; in the experiment on Aorta [8], 0.275 µM. In addition, the EC50 in the experiment on Aorta [9] was 0.0891 µM.
As to `Cc1ccc(-c2oc3ccccc3c(=O)c2O)cc1`, the Activity in the experiment with Aorta [1] turned out to be 13%; with Aorta [2] it was 101%; with Aorta [3], 76%.
For `O=c1c(O)c(-c2ccc(O)c(Br)c2)oc2ccccc12`, the Activity in the experiment on Aorta [1] was determined as 100%; in the experiment with Aorta [2], 96%; in the experiment on Aorta [3], 23%. Further, in the experiment on Aorta [1], the EC50 is 2.51 µM.
Regarding `O=c1c(O)c(-c2ccc(C(F)(F)F)cc2)oc2ccccc12`, the Activity with Aorta [1] stood at 6%; in the experiment on Aorta [2], 85%; with Aorta [3] it was 90%.
Regarding `O=c1c(O)c(-c2ccccc2)oc2ccccc12` [FLAVONOL], the Activity with Aorta [1] amounted to 91%; with Aorta [2] it was 70%; in the experiment on Aorta [3], 83%. Besides, the EC50 in the experiment with Aorta [1] is 7.59 µM.
Consider `Cc1cc(-c2oc3ccccc3c(=O)c2O)ccc1O`, for which the figures for the Activity in the experiment on Aorta [1], in the experiment on Aorta [2] and in the experiment on Aorta [3] were 98%, 105% and 25%, respectively. In addition, the EC50 with Aorta [1] was 4.37 µM.
The like results for `O=c1c(O)c(-c2ccc(O)c(C(F)(F)F)c2)oc2ccccc12` were, in that order, 77%, 109%, 26% and 16.6 µM.
